# Activity calls are given as the source filed them. The rule behind the calls is not given here. Where a SMILES comes first, the peptide text is derived from it.
# Columns and labels:
# [1] = biological target: T1, EH domain-containing protein 1 (Homo sapiens) (UniProt Q9H4M9); assay: Inhibition of EHD1-EH in human HeLa cells assessed as reduction in internalized transferrin-488 recycling at 50 uM measured after 60 mins by pulse-chase method; type: cell-based
# T1 sequence (whole entry): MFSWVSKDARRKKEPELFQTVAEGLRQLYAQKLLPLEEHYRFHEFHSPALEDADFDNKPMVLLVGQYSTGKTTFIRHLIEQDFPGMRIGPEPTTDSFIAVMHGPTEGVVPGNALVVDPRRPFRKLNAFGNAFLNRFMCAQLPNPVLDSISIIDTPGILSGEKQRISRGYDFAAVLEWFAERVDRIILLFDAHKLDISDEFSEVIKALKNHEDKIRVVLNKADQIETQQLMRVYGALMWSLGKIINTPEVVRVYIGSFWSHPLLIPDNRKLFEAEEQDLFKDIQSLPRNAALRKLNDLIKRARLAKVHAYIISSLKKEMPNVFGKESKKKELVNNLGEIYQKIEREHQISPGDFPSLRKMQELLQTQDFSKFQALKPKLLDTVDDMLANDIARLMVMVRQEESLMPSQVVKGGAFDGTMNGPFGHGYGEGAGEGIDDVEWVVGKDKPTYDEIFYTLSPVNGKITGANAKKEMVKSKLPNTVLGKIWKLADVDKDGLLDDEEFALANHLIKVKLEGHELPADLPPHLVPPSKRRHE
# Outline: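 HeLa cells were grown in DMEM/10% FBS to 80% confluence, then starved 30 min in DMEM with 0.5% BSA. Cells got a 60-min pulse with Tf-488 (25 µg/mL), with inhibitor present. A 30-min chase followed with 2 mg/mL unlabeled transferrin plus inhibitor, 0.2% DMSO final. Cells were washed in cold PBS, trypsinized and fixed. Flow cytometry counted 10,000 live cells; 50 µM primaquine was the positive control.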
# [2] = biological target: T2, EH domain-containing protein 1 (Homo sapiens, UniProt Q9H4M9); assay: Binding affinity to GST-fused EHD1 EH domain (unknown origin) expressed in Escherichia coli BL21 cells measured after 1 hr in presence of 150 mM NaCl by fluorescence polarization assay
# T2 sequence (Q9H4M9 whole entry): T1 sequence (whole entry)
# Outline: (§1)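 NaCl was 15 mM or 150 mM. Polarization was read 1 h after probe addition and re-read later to confirm equilibrium. Kd came from curve fits; technical triplicates, three independent experiments.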
# Homo sapiens = species on record: Homo sapiens; assay: Selectivity ratio of IC50 for GST-fused Eps15 EH2 domain (unknown origin) expressed in Escherichia coli BL21 cells to IC50 for GST-fused EHD1 EH domain (unknown origin)
# [3] = biological target: T3, Epidermal growth factor receptor substrate 15 (Homo sapiens, UniProt P42566); assay: Binding affinity to GST-fused Eps15 EH2 domain (unknown origin) expressed in Escherichia coli BL21 cells under high salt condition by fluorescence polarization assay
# T3 sequence (P42566 whole entry): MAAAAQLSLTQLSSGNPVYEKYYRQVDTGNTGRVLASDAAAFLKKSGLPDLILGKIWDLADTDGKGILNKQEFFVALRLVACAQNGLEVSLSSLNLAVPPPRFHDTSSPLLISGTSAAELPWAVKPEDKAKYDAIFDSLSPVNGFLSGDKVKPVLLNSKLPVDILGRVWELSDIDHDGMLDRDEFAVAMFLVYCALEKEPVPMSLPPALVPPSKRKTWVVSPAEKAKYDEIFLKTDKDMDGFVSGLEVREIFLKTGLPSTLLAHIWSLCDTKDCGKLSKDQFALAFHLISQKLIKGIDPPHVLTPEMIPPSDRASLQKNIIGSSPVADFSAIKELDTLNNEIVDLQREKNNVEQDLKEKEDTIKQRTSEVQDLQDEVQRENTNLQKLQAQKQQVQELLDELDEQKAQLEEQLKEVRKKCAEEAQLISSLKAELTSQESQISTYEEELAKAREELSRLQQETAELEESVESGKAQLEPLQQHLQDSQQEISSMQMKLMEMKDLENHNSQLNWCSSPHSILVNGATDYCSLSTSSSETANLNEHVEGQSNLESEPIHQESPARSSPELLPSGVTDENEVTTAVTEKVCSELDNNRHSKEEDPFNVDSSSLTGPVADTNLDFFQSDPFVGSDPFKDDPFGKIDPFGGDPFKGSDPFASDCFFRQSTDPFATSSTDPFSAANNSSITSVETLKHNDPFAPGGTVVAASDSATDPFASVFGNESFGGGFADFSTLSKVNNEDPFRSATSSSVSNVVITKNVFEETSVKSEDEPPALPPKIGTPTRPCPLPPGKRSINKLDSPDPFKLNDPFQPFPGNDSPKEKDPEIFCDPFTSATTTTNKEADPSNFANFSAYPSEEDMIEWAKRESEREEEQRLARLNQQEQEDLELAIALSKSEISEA
# Outline: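 Eps15-EH2 protein concentration was set by A280 using an extinction coefficient of 13980 M-1cm-1. Binding of fluorescein-labeled peptides to Eps15-EH2 was measured in an FP direct binding format with varying protein concentration.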
# [4] = biological target: T2, EH domain-containing protein 1; assay: Binding affinity to GST-fused EHD1 EH domain (unknown origin) expressed in Escherichia coli BL21 cells measured after 1 hr in presence of 15 mM NaCl by fluorescence polarization assay; outline: as §1
inhibition [1],Kd [2],IC50 [3],Kd [4],SMILES,Ratio IC50 (Homo sapiens)
Active,–,–,–,COc1cc(NC(C)CCCN)c2ncccc2c1 (configuration not stated),–
–,15.1 µM,> 100 µM,3 µM,"CC(=O)N(CCCC[C@@H]1NC(=O)CNC(=O)[C@H](CCC(=O)O)NC(=O)[C@H](CCC(=O)O)NC(=O)[C@H](Cc2ccccc2)NC(=O)[C@@H]2CCCN2C(=O)[C@H](CC(N)=O)NC(=O)[C@H](Cc2ccc(O)cc2)NC1=O)C(=O)c1ccccc1-c1c2ccc(=O)cc-2oc2cc(O)ccc12 (HELM PEPTIDE1{E.E.G.[CC(=O)N(CCCC[C@H](N[*:1])C(=O)[*:2])C(=O)c1ccccc1-c1c2ccc(=O)cc-2oc2cc(O)ccc12].Y.N.P.F}$PEPTIDE1,PEPTIDE1,1:R1-8:R2$$$V2.0)",15
inactive,–,–,–,"NC(=O)C[C@@H]1NC(=O)[C@H](Cc2ccc(O)cc2)NC(=O)CNC(=O)CNC(=O)[C@H](CCC(=O)O)NC(=O)[C@H](CCC(=O)O)NC(=O)[C@H](Cc2ccccc2)NC(=O)[C@@H]2CCCN2C1=O (HELM PEPTIDE1{Y.N.P.F.E.E.G.G}$PEPTIDE1,PEPTIDE1,1:R1-8:R2$$$V2.0)",–
inactive,–,–,–,"C#CCCC(=O)N[C@H]1CSCc2ccc(cc2)CSCCNC(=O)[C@H](CCC(=O)O)NC(=O)[C@H](CCC(=O)O)NC(=O)[C@H](Cc2ccccc2)NC(=O)[C@@H]2CCCN2C(=O)[C@H](CC(N)=O)NC(=O)[C@H](Cc2ccc(O)cc2)NC1=O (HELM PEPTIDE1{[C#CCCC(=O)[*:2]].C.Y.N.P.F.E.E}|CHEM1{[c1cc(C[*:1])ccc1CSCCN[*:2]]}$PEPTIDE1,CHEM1,2:R3-1:R1|PEPTIDE1,CHEM1,8:R2-1:R2$$$V2.0)",–
